# Source: ChEMBL document CHEMBL6134784, “Furoxan-piplartine hybrids as effective NO donors and ROS inducers in PC3 cancer cells: design, synthesis, and biological evaluation” (RSC Med Chem, 2024)
# The source made the active and inactive calls. No cut-off for these calls is given here.
# What was measured:
# MCF7 = test: Cytotoxicity against human MCF7 cells assessed as reduction in cell viability measured after 48 hrs by CCK-8 assay; format: functional, cell-based; conditions: MCF7, 48 h
# Procedure, shortened: (§1)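 CCK-8 viability: cells grown in RPMI-1640 with 10% FBS, 1×10^4 per well, attached 24 h, then medium replaced with fresh medium containing a range of compound concentrations for 48 h at 37 °C, 5% CO2. CCK-8 added 3 h, absorbance 450 nm; vehicle control set as 100%. IC50 by nonlinear regression, mean ± SD, at least two experiments in triplicate.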
# [1] = Cytotoxicity against human MCF-10A cells assessed as reduction in cell viability measured after 48 hrs by CCK-8 assay; format: toxicity, cell-based; procedure, shortened: as §1
# PC-3 [2] = test: Cytotoxicity against human PC-3 cells assessed as reduction in cell viability measured after 48 hrs by CCK-8 assay; format: functional, cell-based; conditions: PC-3, 48 h; procedure, shortened: as §1
# [3] = Cytotoxicity against human PNT2 cells assessed as reduction in cell viability measured after 48 hrs by CCK-8 assay; format: toxicity, cell-based; procedure, shortened: as §1
# OVCAR-3 = test: Cytotoxicity against human OVCAR-3 cells assessed as reduction in cell viability measured after 48 hrs by CCK-8 assay; format: functional, cell-based; conditions: OVCAR-3, 48 h; procedure, shortened: as §1
# [4] = Selectivity index, ratio of IC50 for cytotoxicity against human MCF-10A cells to IC50 for cytotoxicity against human MCF7 cells; format: toxicity, cell-based; conditions: MCF-10A cells versus MCF7 cells, read-out: Ratio IC50
# Procedure, shortened: (§2)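 CCK-8 was added for 3 h and A450 read, with vehicle set as 100% viability. IC50 was fitted by nonlinear regression from ≥2 experiments in triplicate. SI = normal-cell IC50 divided by the matched cancer-cell IC50.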
# [5] = Selectivity index, ratio of IC50 for cytotoxicity against human PNT2 cells to IC50 for cytotoxicity against human PC-3 cells; format: toxicity, cell-based; conditions: PNT2 cells versus PC-3 cells, read-out: Ratio IC50; procedure, shortened: as §2
# PC-3 [6] = test: Induction of nitric oxide production in human PC-3 cells assessed as nitrite level at 100 uM measured after 12 to 48 hrs by Griess assay; format: functional; conditions: time 12-48 hrs
# Procedure, shortened: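 PC3 cells were seeded at 1×10^4 per well and grown 24 h, then moved to serum-free RPMI with 100 μM compound for 12, 24 or 48 h at 37 °C. Supernatant was mixed with 1% sulfanilamide in 2.5% H3PO4 (10 min, dark), then 0.1% NED (10 min, 37 °C), and A540 was read. Nitrite was calculated from a NaNO2 curve (0–100 μM). Controls were DMSO and SNP 100 μM. Data from ≥3 independent experiments in triplicate, mean ± SD.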
# PC-3 [7] = test: Cytotoxicity against human PC-3 cells assessed as cell growth inhibition at 0.05 uM measured after 48 hrs in presence of 0.5 to 50 uM NO scavenger carboxy-PTIO by CCK-8 assay; format: functional, cell-based
# Procedure, shortened: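 PC3 at 1×10^4 cells per well attached 24 h, pretreated 1 h with carboxy-PTIO (0, 0.50, 3.13, 6.25, 12.50, 25, 50 μM), then compound added for 48 h; washed three times with PBS, growth read by CCK-8 as percent inhibition versus control cells; two experiments in triplicate.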
# PC-3 [8] = test: Cytotoxicity against human PC-3 cells assessed as reduction in cell viability at 0.05 uM measured after 24 hrs by SRB assay; format: functional, cell-based
# Procedure, shortened: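 SRB assay: PC3 seeded 1×10^4 per well, after 24 h exposed 24 h at 37 °C, 5% CO2 with or without 1 mM N-acetyl-L-cysteine; vehicle 0.1% DMSO. Fixed with 15% TCA at 4 °C for 1 h, dried, stained 0.4% sulforhodamine B, dye solubilized in 10 mM Tris, absorbance 540 nm; ANOVA/Tukey.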
# PC-3 [9] = test: Induction of ROS generation in human PC-3 cells at 0.05 uM measured after 30 mins by CellROX reagent based confocal microscopy; format: functional, cell-based
# Procedure, shortened: (§3)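 Confocal ROS imaging of PC3: cells loaded with 2.5 μM CellROX green plus 0.5 μM MitoTracker Red for 30 min at 37 °C, washed three times in PBS, imaged immediately; DMSO vehicle and H2O2 controls.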
# PC-3 [10] = test: Induction of mitochondrial membrane potential loss in human PC-3 cells at 0.05 uM measured after 30 mins by MitoTracker Red based confocal microscopy; format: functional, cell-based
# Procedure, shortened: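 Confocal imaging of PC3 cells loaded with CellROX Green (2.5 μM) and MitoTracker Red (0.5 μM) for 30 min at 37 °C, then three PBS washes and immediate capture. The MitoTracker dye stains intact mitochondria and diffuses out when membrane potential drops. Vehicle 0.1% DMSO served as negative control and 1 mM H2O2 as positive control.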
# PC-3 [11] = test: Cell cycle arrest in human PC-3 cells assessed as accumulation of cells at sub-G1 phase at 0.05 uM measured after 3 hrs by propidium iodide staining based flow cytometry (reference value: 0.75 +/- 0.21%); format: functional
# Procedure, shortened: (§4)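 PC3 cells seeded 1×10^5 per well in 6-well plates, exposed 3 h, with or without 1 mM N-acetyl-L-cysteine pretreatment; vehicle 0.1% DMSO. Harvested with trypsin-EDTA, fixed in 75% ethanol in PBS at 4 °C for 30 min, stained 1 h with RNase (1.5 mg mL^-1) and propidium iodide (90 μg mL^-1); DNA content by flow cytometry. Phase fractions compared with control by ANOVA/Tukey.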
# PC-3 [12] = test: Cell cycle arrest in human PC-3 cells assessed as increase in cell accumulation at sub-G1 phase at 0.05 uM measured after 3 hrs in presence of antioxidant N-acetyl-L-cysteine by propidium iodide staining based flow cytometry; format: functional; procedure, shortened: as §4
# PC-3 [13] = test: Cell cycle arrest in human PC-3 cells assessed as reduction in cell accumulation at G0/G1 phase at 0.05 uM measured after 3 hrs by propidium iodide staining based flow cytometry; format: functional; procedure, shortened: as §4
# PC-3 [14] = test: Cell cycle arrest in human PC-3 cells assessed as reduction in cell accumulation at S phase at 0.05 uM measured after 3 hrs by propidium iodide staining based flow cytometry; format: functional; procedure, shortened: as §4
# PC-3 [15] = test: Cell cycle arrest in human PC-3 cells assessed as increase in cell accumulation at G2/M phase at 0.05 uM measured after 3 hrs by propidium iodide staining based flow cytometry; format: functional; procedure, shortened: as §4
# PC-3 [16] = test: Induction of apoptosis in human PC-3 cells assessed as late apoptotic cells at 0.05 uM measured after 6 hrs by Alexa Fluor 488-annexin V/propidium iodide staining based flow cytometry (reference value: 3.37%); format: functional
# PC-3 [17] = test: Induction of apoptosis in human PC-3 cells assessed as necrotic cells at 0.05 uM measured after 6 hrs by Alexa Fluor 488-annexin V/propidium iodide staining based flow cytometry (reference value: 1.28%); format: functional
# PC-3 [18] = test: Induction of ROS generation in human PC-3 cells at 0.24 uM measured after 30 mins by CellROX reagent based confocal microscopy; format: functional, cell-based; procedure, shortened: as §3
# PC-3 [19] = test: Cell cycle arrest in human PC-3 cells assessed as accumulation of cells at sub-G1 phase at 0.24 uM measured after 3 hrs by propidium iodide staining based flow cytometry (reference value: 0.75 +/- 0.21%); format: functional; procedure, shortened: as §4
# PC-3 [20] = test: Cell cycle arrest in human PC-3 cells assessed as up regulation of CDKN1A gene expression at 0.24 uM measured after 3 hrs by qPCR analysis; format: functional, cell-based
Compound,IC50 (MCF7) [µM],IC50 at 48 h [1] [µM],IC50 (PC-3 [2]) [µM],IC50 at 48 h [3] [µM],IC50 (OVCAR-3) [µM],selectivity ratio [4],selectivity ratio [5],Activity (PC-3 [6]) [µM],other results
COc1cc(/C=C/C(=O)N2CCC=CC2=O)cc(OC)c1OCCCCCCCCCCCCOc1no[n+]([O-])c1S(=O)(=O)c1ccccc1,7.9,123,0.05,14.1,0.12,15.7,285,23.5,growth inhibition (GI) (PC-3 [7]): inactive; Activity (PC-3 [8]): Active; Activity (PC-3 [9]): Active; Activity (PC-3 [10]): Active; Activity (PC-3 [11]): 9.8%; Activity (PC-3 [12]): inactive; Activity (PC-3 [13]): Active; Significant Reduction Observed; Activity (PC-3 [14]): Active; Activity (PC-3 [15]): Active; Activity (PC-3 [16]): 81.12%; Activity (PC-3 [17]): 0.87%
COc1cc(/C=C/C(=O)N2CCC=CC2=O)cc(OC)c1OCCCOc1no[n+]([O-])c1S(=O)(=O)c1ccccc1,1.2,3.5,0.24,17.8,0.4,3,75.5,23.5,Activity (PC-3 [18]): Active; Activity (PC-3 [19]): 7.6%; Activity (PC-3 [20]): Active
